Assays:
NTPDase8 = target: T1, NTPDase8 (Homo sapiens, UniProt Q5MY95); experiment: Malachite green assay, NTPDase8 in COS-7 cell membranes; format: biochemical
T1 sequence (Q5MY95 1-495): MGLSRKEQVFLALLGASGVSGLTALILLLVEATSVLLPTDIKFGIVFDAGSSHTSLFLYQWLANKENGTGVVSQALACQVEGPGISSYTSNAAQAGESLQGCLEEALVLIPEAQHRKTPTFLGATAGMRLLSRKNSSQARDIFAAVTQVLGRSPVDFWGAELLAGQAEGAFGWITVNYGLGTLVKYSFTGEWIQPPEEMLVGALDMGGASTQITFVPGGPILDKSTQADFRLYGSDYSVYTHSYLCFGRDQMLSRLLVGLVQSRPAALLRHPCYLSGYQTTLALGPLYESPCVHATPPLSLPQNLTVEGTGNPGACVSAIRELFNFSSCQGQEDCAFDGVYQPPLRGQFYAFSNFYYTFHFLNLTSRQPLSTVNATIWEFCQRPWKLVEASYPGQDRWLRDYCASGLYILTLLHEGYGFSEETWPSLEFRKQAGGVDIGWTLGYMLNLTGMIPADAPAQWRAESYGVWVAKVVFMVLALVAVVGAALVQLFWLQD
Outline: (§1)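 Human NTPDase2, -3 or -8 was expressed in COS-7 membranes (ca. 100 ng protein, adjusted for 10–20% substrate conversion). Enzyme was preincubated 5 min at 37°C with test compound (50 µM single point, or 0.1–300 µM for curves). It was then incubated 15 min at 37°C with 100 µM ATP in HEPES/CaCl2/MgCl2, pH 7.4, ≤2% DMSO. Malachite green absorbance at 600 nm was corrected by a denatured-enzyme blank; n=3.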

human PBMCs = experiment: HPLC assay of ATPase activity; format: cell-based; conditions: ceritinib 50 µM and higher; 1 µM eATP
Outline: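 PBMCs were isolated from buffy coats by density gradient. Cells (2×10^5) were pretreated with test compound (1, 10, 50, 100 µM) for 15 min at 37°C, then given 1 µM eATP (ATPase) or eAMP (AMPase) for 30 min at 37°C. Cells were removed and supernatants 10 kDa-filtered. Etheno-nucleotides were quantified by reversed-phase C8 HPLC (phosphate pH 6.0/methanol gradient; fluorescence 230/410 nm) against standards; singlets, n=2–3.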

TNBC (MDA-MB-231) cells = experiment: Extracellular eATP hydrolysis on live TNBC cells; format: cell-based, human; conditions: 1, 10, 100 µM, significant at 10 µM, 20 µM eATP
melanoma (MaMel65) cells = experiment: Extracellular eATP hydrolysis on live melanoma cells; format: cell-based, human; conditions: 1, 10, 100 µM, significant at 10 µM, 20 µM eATP
NPP5 = target: T2, NPP5 (Homo sapiens, UniProt Q9UJA9); experiment: NPP5 assay; format: biochemical
T2 sequence (Q9UJA9 25-431 limits assumed): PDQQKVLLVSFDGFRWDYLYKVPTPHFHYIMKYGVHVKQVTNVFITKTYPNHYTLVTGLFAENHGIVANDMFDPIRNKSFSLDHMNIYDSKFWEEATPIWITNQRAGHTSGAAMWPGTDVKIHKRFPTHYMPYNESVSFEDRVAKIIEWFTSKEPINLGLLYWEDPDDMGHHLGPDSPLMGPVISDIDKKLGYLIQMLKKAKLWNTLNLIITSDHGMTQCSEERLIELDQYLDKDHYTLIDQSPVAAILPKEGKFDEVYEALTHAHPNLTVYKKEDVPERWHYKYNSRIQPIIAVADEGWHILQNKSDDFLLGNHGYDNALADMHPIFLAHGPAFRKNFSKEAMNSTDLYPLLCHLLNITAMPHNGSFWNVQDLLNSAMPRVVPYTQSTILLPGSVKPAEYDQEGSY
Outline: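 Either CD38 (5 ng) or NPP5 (250 ng) was mixed with 50 µM test compound and 100 µM NAD+ as substrate. For CD38 the reaction buffer was 10 mM HEPES, pH 7.4.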

NTPDase2 = target: T3, NTPDase2 (Homo sapiens, UniProt Q9Y5L3); experiment: Malachite green assay, NTPDase2 in COS-7 cell membranes; format: biochemical
T3 sequence (Q9Y5L3 1-495): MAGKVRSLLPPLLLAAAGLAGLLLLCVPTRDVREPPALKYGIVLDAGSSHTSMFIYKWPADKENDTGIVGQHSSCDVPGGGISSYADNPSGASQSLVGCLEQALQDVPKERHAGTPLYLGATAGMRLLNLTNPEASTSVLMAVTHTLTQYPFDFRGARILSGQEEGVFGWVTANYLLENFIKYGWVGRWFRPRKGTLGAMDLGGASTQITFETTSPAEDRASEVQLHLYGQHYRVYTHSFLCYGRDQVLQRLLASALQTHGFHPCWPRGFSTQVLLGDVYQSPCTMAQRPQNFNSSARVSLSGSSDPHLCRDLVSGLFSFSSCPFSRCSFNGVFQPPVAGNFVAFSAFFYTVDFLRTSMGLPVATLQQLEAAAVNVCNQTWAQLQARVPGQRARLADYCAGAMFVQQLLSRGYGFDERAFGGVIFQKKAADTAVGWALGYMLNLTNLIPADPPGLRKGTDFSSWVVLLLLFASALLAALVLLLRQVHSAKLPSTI
Outline: as §1

[1] = system: melanoma (Ma-Mel-65) cell membrane preparations; experiment: Malachite green assay, ATP hydrolysis by melanoma cell membrane preparations; format: biochemical, human; conditions: increasing concentrations of ceritinib, 50 µM ATP
Outline: (§2)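 Crude membranes came from ~90% confluent MDA-MB-231 or Ma-Mel-65 cells. Cells were homogenised in Tris/EDTA/saccharose/PMSF buffer, pH 7.4, and centrifuged at 1000 g, then 48,000 g for 1 h at 4°C. Pellets were washed and stored at −80°C in 50 mM Tris-HCl, pH 7.4. ATP hydrolysis (50 µM ATP, HEPES/Ca/Mg pH 7.4) was run with increasing test compound concentrations for 15 min at 37°C. Phosphate was read by malachite green (600 nm); triplicates, n=3.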

[2] = system: TNBC (MDA-MB-231) cell membrane preparations; experiment: Malachite green assay, ATP hydrolysis by TNBC cell membrane preparations; format: biochemical, human; conditions: increasing concentrations of ceritinib, 50 µM ATP
Outline: as §2

[3] = cited from earlier work
ALK = conditions: ref 59 60; cited from earlier work
[4] = read-out: % inhibition at 50 µM

Question: With `Cc1cc(Nc2ncc(Cl)c(Nc3ccccc3S(=O)(=O)C(C)C)n2)c(OC(C)C)cc1C1CCNCC1` [ceritinib, Ceritinib] as the molecule, how does the IC50 (NTPDase8) read?
Answer: Its IC50 is 20.3 ± 1.5 µM.

Question: What about the “formation of eAMP from eATP by PBMCs” value (human PBMCs) of the same molecule?
Answer: The value was “completely blocked”.

Question: What about the “inhibition of hydrolysis of eATP added to live cells” value (TNBC (MDA-MB-231) cells) of the same molecule?
Answer: Its value is “concentration-dependent inhibition”.

Question: And the “inhibition of hydrolysis of eATP added to live cells” value (melanoma (MaMel65) cells)?
Answer: The value was “concentration-dependent inhibition”.

Question: What about the IC50 (NPP5) of the same molecule?
Answer: The IC50 was greater than 50 µM.

Question: And the inhibition at 50 µM (NPP5; [4])?
Answer: Its inhibition at 50 µM is 1%.

Question: And the IC50 (NTPDase2)?
Answer: Its IC50 is greater than 50 µM.

Question: And the inhibition at 50 µM (NTPDase2; [4])?
Answer: The inhibition at 50 µM was -8%.

Question: And the “ATPase activity of cancer cell membranes” value [1]?
Answer: Its value is “decreased significantly”.

Question: What about the “ATPase activity of cancer cell membranes” value [2] of the same molecule?
Answer: The value was “decreased significantly”.

Question: What about the metabolic stability [3] of the same molecule?
Answer: Its metabolic stability is “metabolically highly stable”.

Question: And the “IC50 value against ALK” value (ALK)?
Answer: Its value is “subnanomolar range”.

— PMC9394215 (Journal for Immunotherapy of Cancer, 2022)
